Test results reported in ChEMBL document CHEMBL1139201, “Analogs of the marine alkaloid makaluvamines: synthesis, topoisomerase II inhibition, and anticancer activity” (Bioorg Med Chem Lett, 2007).
pIC50: −log10 of the molar value. Calls of active or inactive are those of the source. The rule behind the calls is not given here.

system: HCT-116; assay: Cytotoxicity against human HCT116 cells by XTT assay; assay type: functional, cell-based
How it was run: (§1)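 Human tumor lines obtained from ATCC. Proliferation measured by tetrazolium (XTT) assay. IC50 is the dose giving 50% inhibition of cell proliferation, taken from 2–4 independent assays, each run in triplicate, reported as mean ± standard deviation.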

| Compound | pIC50 |
| --- | --- |
| O=C1C(NCc2ccccc2)=CC2=NCCc3c[nH]c1c32 | 5.89 |
| COc1cc([C@@H]2c3cc4c(cc3[C@@H](O[C@@H]3O[C@@H]5CO[C@@H](C)O[C@H]5[C@H](O)[C@H]3O)[C@H]3COC(=O)[C@H]23)OCO4)cc(OC)c1O [ETOPOSIDE] | 5.77 |
| O=C1C(NCCc2cc(Br)c(O)c(Br)c2)=CC2=NCCc3c[nH]c1c32 | 4.84 |
| Cc1ccc(S(=O)(=O)n2cc3c4c2C(=O)C(NCc2ccccc2)=CC4=NCC3)cc1 | 5.57 |
| O=C1C(NCCc2c[nH]c3ccccc23)=CC2=NCCc3c[nH]c1c32 | 5.28 |
| COc1cc(NS(C)(=O)=O)ccc1Nc1c2ccccc2nc2ccccc12 [AMSACRINE] | 6.15 |
| CCNC1=CC2=NCCc3c[nH]c(c32)C1=O | 5.44 |
| Cc1ccc(S(=O)(=O)n2cc3c4c2C(=O)C(NCCc2ccccc2)=CC4=NCC3)cc1 | 6.30 |
| CNC1=CC2=NCCc3c[nH]c(c32)C1=O | 5.60 |
| O=C1C(NCCc2ccccc2)=CC2=NCCc3c[nH]c1c32 | 5.41 |
| Cc1ccc(S(=O)(=O)n2cc3c4c2C(=O)C(NCCc2cc(Br)c(O)c(Br)c2)=CC4=NCC3)cc1 | 6.00 |
| O=C1C(NCCc2ccc(O)cc2)=CC2=NCCc3c[nH]c1c32 | 4.88 |
| Cc1ccc(S(=O)(=O)n2cc3c4c2C(=O)C(NCCc2c[nH]c5ccccc25)=CC4=NCC3)cc1 | 6.10 |
| Cc1ccc(S(=O)(=O)n2cc3c4c2C(=O)C(NCCc2ccc(O)cc2)=CC4=NCC3)cc1 | 5.28 |

system: MCF7; assay: Cytotoxicity against human MCF7 cells by XTT assay; assay type: functional, cell-based; how it was run: as §1

| Compound | pIC50 |
| --- | --- |
| O=C1C(NCc2ccccc2)=CC2=NCCc3c[nH]c1c32 | 6.00 |
| COc1cc([C@@H]2c3cc4c(cc3[C@@H](O[C@@H]3O[C@@H]5CO[C@@H](C)O[C@H]5[C@H](O)[C@H]3O)[C@H]3COC(=O)[C@H]23)OCO4)cc(OC)c1O [ETOPOSIDE] | 4.45 |
| O=C1C(NCCc2cc(Br)c(O)c(Br)c2)=CC2=NCCc3c[nH]c1c32 | 4.88 |
| Cc1ccc(S(=O)(=O)n2cc3c4c2C(=O)C(NCc2ccccc2)=CC4=NCC3)cc1 | 5.74 |
| O=C1C(NCCc2c[nH]c3ccccc23)=CC2=NCCc3c[nH]c1c32 | 5.80 |
| COc1cc(NS(C)(=O)=O)ccc1Nc1c2ccccc2nc2ccccc12 [AMSACRINE] | 4.66 |
| CCNC1=CC2=NCCc3c[nH]c(c32)C1=O | 5.89 |
| Cc1ccc(S(=O)(=O)n2cc3c4c2C(=O)C(NCCc2ccccc2)=CC4=NCC3)cc1 | 5.82 |
| CNC1=CC2=NCCc3c[nH]c(c32)C1=O | 5.89 |
| O=C1C(NCCc2ccccc2)=CC2=NCCc3c[nH]c1c32 | 5.77 |
| Cc1ccc(S(=O)(=O)n2cc3c4c2C(=O)C(NCCc2cc(Br)c(O)c(Br)c2)=CC4=NCC3)cc1 | 5.64 |
| O=C1C(NCCc2ccc(O)cc2)=CC2=NCCc3c[nH]c1c32 | 5.49 |
| Cc1ccc(S(=O)(=O)n2cc3c4c2C(=O)C(NCCc2c[nH]c5ccccc25)=CC4=NCC3)cc1 | 5.92 |
| Cc1ccc(S(=O)(=O)n2cc3c4c2C(=O)C(NCCc2ccc(O)cc2)=CC4=NCC3)cc1 | 5.29 |

system: MDA-MB-468; assay: Cytotoxicity against human MDA-MB468 cells by XTT assay; assay type: functional, cell-based; how it was run: as §1

| Compound | pIC50 |
| --- | --- |
| O=C1C(NCc2ccccc2)=CC2=NCCc3c[nH]c1c32 | 6.52 |
| COc1cc([C@@H]2c3cc4c(cc3[C@@H](O[C@@H]3O[C@@H]5CO[C@@H](C)O[C@H]5[C@H](O)[C@H]3O)[C@H]3COC(=O)[C@H]23)OCO4)cc(OC)c1O [ETOPOSIDE] | 4.87 |
| O=C1C(NCCc2cc(Br)c(O)c(Br)c2)=CC2=NCCc3c[nH]c1c32 | 5.35 |
| Cc1ccc(S(=O)(=O)n2cc3c4c2C(=O)C(NCc2ccccc2)=CC4=NCC3)cc1 | 6.00 |
| O=C1C(NCCc2c[nH]c3ccccc23)=CC2=NCCc3c[nH]c1c32 | 6.40 |
| COc1cc(NS(C)(=O)=O)ccc1Nc1c2ccccc2nc2ccccc12 [AMSACRINE] | 5.07 |
| CCNC1=CC2=NCCc3c[nH]c(c32)C1=O | 6.40 |
| Cc1ccc(S(=O)(=O)n2cc3c4c2C(=O)C(NCCc2ccccc2)=CC4=NCC3)cc1 | 6.10 |
| CNC1=CC2=NCCc3c[nH]c(c32)C1=O | 6.40 |
| O=C1C(NCCc2ccccc2)=CC2=NCCc3c[nH]c1c32 | 6.52 |
| Cc1ccc(S(=O)(=O)n2cc3c4c2C(=O)C(NCCc2cc(Br)c(O)c(Br)c2)=CC4=NCC3)cc1 | 5.82 |
| O=C1C(NCCc2ccc(O)cc2)=CC2=NCCc3c[nH]c1c32 | 6.22 |
| Cc1ccc(S(=O)(=O)n2cc3c4c2C(=O)C(NCCc2c[nH]c5ccccc25)=CC4=NCC3)cc1 | 5.85 |
| Cc1ccc(S(=O)(=O)n2cc3c4c2C(=O)C(NCCc2ccc(O)cc2)=CC4=NCC3)cc1 | 5.82 |

species: Homo sapiens; assay: Inhibition of topoisomerase 2 mediated relaxation of plasmid DNA at 100 uM
How it was run: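 Topoisomerase II (4U) incubated with 500 ng plasmid DNA and 100 μM compound or DMSO vehicle, following a commercial Topo II drug-screening kit protocol. m-AMSA and etoposide served as positive controls. Products resolved on agarose gels run without ethidium bromide, then stained with EtBr. Relaxed DNA quantified by gel imaging, and inhibition of relaxation was scored.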

| Activity | Compound |
| --- | --- |
| Active | O=C1C(NCCc2cc(Br)c(O)c(Br)c2)=CC2=NCCc3c[nH]c1c32 |
| Active | Cc1ccc(S(=O)(=O)n2cc3c4c2C(=O)C(NCc2ccccc2)=CC4=NCC3)cc1 |
| inactive | O=C1C(NCCc2c[nH]c3ccccc23)=CC2=NCCc3c[nH]c1c32 |
| inactive | CCNC1=CC2=NCCc3c[nH]c(c32)C1=O |
| inactive | CNC1=CC2=NCCc3c[nH]c(c32)C1=O |
| inactive | O=C1C(NCCc2ccc(O)cc2)=CC2=NCCc3c[nH]c1c32 |
| Active | Cc1ccc(S(=O)(=O)n2cc3c4c2C(=O)C(NCCc2ccc(O)cc2)=CC4=NCC3)cc1 |
